# Experimental data collected from several papers.
# Compare with care: the assays were run in different laboratories.
# Cell line: OVCAR-8
# Read-out: cell growth or viability
Compound,test,setting,quantity,result
COc1ccc(-c2ccc(-c3ccc(C(=N)N)nc3)s2)cc1Cl,SRB,,GI50,2600 nM
COc1cccc(Oc2ccccc2NC(=O)CNC(=O)c2cccc3ccccc23)c1,SRB,48 h,GI50,692 nM
O=C1Nc2ccccc2C1=NNc1nnc2n1N=C(c1ccccc1)CS2,SRB,10 µM,inhibition,41%
COc1ccc(C(=O)/C=C/c2cccc(Cl)c2Cl)cc1S(N)(=O)=O,SRB,10 µM,inhibition,164%
S=C([S][Au-][P+](CCCCCC[P+]([Au-][S]C(=S)n1cccn1)(c1ccccc1)c1ccccc1)(c1ccccc1)c1ccccc1)n1cccn1,,,GI50,696 nM
COc1cc(-c2ccc(-c3ccc(C(=N)N)nc3)s2)cc(OC)c1OC,SRB,,GI50,2300 nM
Cc1cc(C)n(C(=S)[S][Au][PH](CCCCCC[PH]([Au][S]C(=S)n2nc(C)cc2C)(c2ccccc2)c2ccccc2)(c2ccccc2)c2ccccc2)n1,,,GI50,597 nM
COc1ccc(C(=O)/C=C/c2cccc(Cl)c2)cc1S(N)(=O)=O,SRB,48 h,GI50,2800 nM
